The source of these data is ChEMBL document CHEMBL2396592, “Discovery of Dap-3 polymyxin analogues for the treatment of multidrug-resistant Gram-negative nosocomial infections” (J Med Chem, 2013).

Data set [1] is described as follows: Cytotoxicity against human RPTEC after 24 hrs by LDH assay. It counts as cell-based. The following applies: RPTEC cells, read-out: TC50. The essentials:
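Primary human renal proximal tubule epithelial cells in REGM (EGF, hydrocortisone, epinephrine, insulin, T3, transferrin, gentamycin/amphotericin-B, FBS). After 72 h of growth at 37 °C, 5% CO2, cells were exposed for 24 h to aqueous compound at 100, 67, 44, 30, 20 and 13 μM. LDH release into the supernatant was measured by kit and TC50 (μM) derived, with PMB and PMBN as controls.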

The subject of data set [2] is Acinetobacter baumannii. Nature of the data set: Bactericidal activity against polymyxin-resistant Acinetobacter baumannii clinical isolate 1649. In kind it is functional.
Data set [3] concerns Escherichia coli. Nature of the data set: Antibacterial activity against polymyxin-sensitive Escherichia coli isolate 1 assessed as growth inhibition by broth microdilution method. In kind it is functional. A general note: Dilution methods test growth across graded concentrations, often in twofold steps.
Data set [4] concerns Acinetobacter baumannii. Nature of the data set: Antibacterial activity against polymyxin-sensitive Acinetobacter baumannii clinical isolate 3167 assessed as growth inhibition by broth microdilution method. It counts as functional.
Data set [5] concerns Pseudomonas aeruginosa. Put plainly: Antibacterial activity against polymyxin-sensitive Pseudomonas aeruginosa 1401 assessed as growth inhibition by broth microdilution method. It counts as functional. The essentials: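 CLSI broth microdilution MIC against P. aeruginosa 1401 (PA01) and 1402 (UC12120), the two strains used in the mouse thigh model.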
Data set [6] has as its system Klebsiella pneumoniae. Nature of the data set: Antibacterial activity against polymyxin-sensitive ESBL-positive Klebsiella pneumoniae clinical isolate 3700 assessed as growth inhibition by broth microdilution method. It counts as functional.
For data set [7], the system named is Acinetobacter baumannii. Nature of the data set: Antibacterial activity against polymyxin-resistant Acinetobacter baumannii clinical isolate 1649 assessed as growth inhibition by broth microdilution method. In kind it is functional.
The test system of data set [8] is Pseudomonas aeruginosa. Nature of the data set: Bactericidal activity against polymyxin-resistant Pseudomonas aeruginosa clinical isolate 1646. In kind it is functional. In outline: (§1)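 Test strain PA-1646 is a P. aeruginosa isolate with a mutated PmrAB two-component system. The system is constitutively active, so the modified lipid A moiety is constantly expressed on the cell surface, giving a polymyxin-resistant phenotype.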

The subject of data set [9] is Pseudomonas aeruginosa. Put plainly: Antibacterial activity against polymyxin-resistant Pseudomonas aeruginosa clinical isolate 1646 assessed as growth inhibition by broth microdilution method. In kind it is functional. The essentials:
as §1

The term MBC denotes the lowest tested concentration that kills the bacteria rather than only halting them. High values mean weaker bactericidal potency, low ones greater bactericidal potency. What is called MIC is the least concentration at which growth counts as inhibited.

In brackets after ≈: the same amount, converted by molar mass. Where a SMILES comes first, the peptide text is derived from it. Bridges are numbered along the chain shown (N, C = ends). [ ]: non-standard residue; d: D form. The star is where a group is joined. X7 = N#Cc1ccc(-c2cc(C(=O)*)ccc2Cl)cc1; X4 = O=C(c1ccnc(-c2ccc(Cl)cc2)c1)*; X5 = O=C(c1ccc(Cl)c(-c2ccccn2)c1)*; 2Naphthoyl = O=C(c1ccc2ccccc2c1)*; X2 = COc1ccc(C(=O)*)cc1-c1ccccc1; X1 = O=C(c1cnnc(-c2ccccc2)c1)*; X3 = O=C(c1cncc(-c2ccccc2)c1)*; X6 = CC[C@H](C)CCCCC(=O)*; Dab = NCC[C@H](N)C(=O)O; Dap = NC[C@H](N)C(=O)O

With `CC(C)C[C@@H]1NC(=O)[C@@H](Cc2ccccc2)NC(=O)[C@H](CCN)NC(=O)[C@@H](NC(=O)[C@H](CN)NC(=O)[C@@H](NC(=O)[C@H](CCN)NC(=O)c2ccc3ccccc3c2)[C@@H](C)O)CCNC(=O)[C@H]([C@@H](C)O)NC(=O)[C@H](CCN)NC(=O)[C@H](CCN)NC1=O` (2Naphthoyl-[Dab]T[Dap][Dab][Dab][dF]L[Dab][Dab]T; lactam 4-C), the CC50 at 24 h in data set [1] worked out at 51 µM. The results for the minimum bactericidal concentration (MBC) in data set [2] and in [8] were 2 mg/L (≈ 1.66 µM) and 16 mg/L (≈ 13.3 µM), respectively. Besides, the MIC was 0.125 mg/L in data set [3]; 0.25 mg/L in data set [4]; 0.5 mg/L in data set [5]; 0.125 mg/L in data set [6]; 2 mg/L in data set [7]; 4 mg/L in data set [9].
Regarding `CC(C)C[C@@H]1NC(=O)[C@@H](Cc2ccccc2)NC(=O)[C@H](CCN)NC(=O)[C@@H](NC(=O)[C@H](CN)NC(=O)[C@@H](NC(=O)[C@H](CCN)NC(=O)c2cnnc(-c3ccccc3)c2)[C@@H](C)O)CCNC(=O)[C@H]([C@@H](C)O)NC(=O)[C@H](CCN)NC(=O)[C@H](CCN)NC1=O` (X1-[Dab]T[Dap][Dab][Dab][dF]L[Dab][Dab]T; lactam 4-C), in [1], the CC50 at 24 h was 84 µM. In addition, the minimal bactericidal concentration (MBC) in data set [2] amounted to 4 mg/L (≈ 3.25 µM); in [8] it was 8 mg/L (≈ 6.5 µM). Also, the minimum inhibitory concentration (MIC) in [3] was 0.125 mg/L; in [4], 0.25 mg/L; in data set [5] it was 0.25 mg/L; in [6], 0.125 mg/L; in data set [7], 2 mg/L; in [9] it was 2 mg/L.
For the compound `COc1ccc(C(=O)N[C@@H](CCN)C(=O)N[C@H](C(=O)N[C@@H](CN)C(=O)N[C@H]2CCNC(=O)[C@H]([C@@H](C)O)NC(=O)[C@H](CCN)NC(=O)[C@H](CCN)NC(=O)[C@H](CC(C)C)NC(=O)[C@@H](Cc3ccccc3)NC(=O)[C@H](CCN)NC2=O)[C@@H](C)O)cc1-c1ccccc1` (X2-[Dab]T[Dap][Dab][Dab][dF]L[Dab][Dab]T; lactam 4-C), in data set [1], the CC50 at 24 h turned out to be 27 µM. Moreover, the MBC in data set [2] and in [8] was 2 mg/L (≈ 1.59 µM) throughout. Also, the MIC in data set [3] stood at 0.25 mg/L; in [4], 0.5 mg/L; in data set [5], 0.5 mg/L; in data set [6] it was 0.25 mg/L; in data set [7], 2 mg/L; in data set [9], 1 mg/L.
Take `CC(C)C[C@@H]1NC(=O)[C@@H](Cc2ccccc2)NC(=O)[C@H](CCN)NC(=O)[C@@H](NC(=O)[C@H](CN)NC(=O)[C@@H](NC(=O)[C@H](CCN)NC(=O)c2cncc(-c3ccccc3)c2)[C@@H](C)O)CCNC(=O)[C@H]([C@@H](C)O)NC(=O)[C@H](CCN)NC(=O)[C@H](CCN)NC1=O` (X3-[Dab]T[Dap][Dab][Dab][dF]L[Dab][Dab]T; lactam 4-C): in data set [1], the CC50 at 24 h was found to be 56 µM. Also, the minimal bactericidal concentration (MBC) in data set [2] and in [8] was 4 mg/L (≈ 3.25 µM) throughout. Besides, the MIC was determined as 0.125 mg/L in data set [3]; 0.25 mg/L in data set [4]; 0.5 mg/L in [5]; 0.25 mg/L in data set [6]; 4 mg/L in data set [7]; 2 mg/L in data set [9].
For the compound `CC(C)C[C@@H]1NC(=O)[C@@H](Cc2ccccc2)NC(=O)[C@H](CCN)NC(=O)[C@@H](NC(=O)[C@H](CN)NC(=O)[C@@H](NC(=O)[C@H](CCN)NC(=O)c2ccnc(-c3ccc(Cl)cc3)c2)[C@@H](C)O)CCNC(=O)[C@H]([C@@H](C)O)NC(=O)[C@H](CCN)NC(=O)[C@H](CCN)NC1=O` (X4-[Dab]T[Dap][Dab][Dab][dF]L[Dab][Dab]T; lactam 4-C), the CC50 at 24 h in data set [1] is 30 µM. Further, the MBC in [2] and in data set [8] was 1 mg/L (≈ 0.791 µM) each time. Further, the minimal inhibitory concentration (MIC) is 0.25 mg/L in [3]; 0.25 mg/L in [4]; 0.5 mg/L in data set [5]; 0.25 mg/L in data set [6]; 1 mg/L in data set [7]; 1 mg/L in [9].
Take `CC(C)C[C@@H]1NC(=O)[C@@H](Cc2ccccc2)NC(=O)[C@H](CCN)NC(=O)[C@@H](NC(=O)[C@H](CN)NC(=O)[C@@H](NC(=O)[C@H](CCN)NC(=O)c2ccc(Cl)c(-c3ccccn3)c2)[C@@H](C)O)CCNC(=O)[C@H]([C@@H](C)O)NC(=O)[C@H](CCN)NC(=O)[C@H](CCN)NC1=O` (X5-[Dab]T[Dap][Dab][Dab][dF]L[Dab][Dab]T; lactam 4-C): the CC50 at 24 h in [1] amounted to 72 µM. Moreover, the minimal bactericidal concentration (MBC) in data set [2] amounted to 4 mg/L (≈ 3.16 µM); in data set [8], 16 mg/L (≈ 12.6 µM). The MIC came to 0.25 mg/L in data set [3]; 0.25 mg/L in data set [4]; 1 mg/L in data set [5]; 0.25 mg/L in data set [6]; 4 mg/L in data set [7]; 4 mg/L in data set [9].
With `CC[C@H](C)CCCCC(=O)N[C@@H](CCN)C(=O)N[C@H](C(=O)N[C@@H](CCN)C(=O)N[C@H]1CCNC(=O)[C@H]([C@@H](C)O)NC(=O)[C@H](CCN)NC(=O)[C@H](CCN)NC(=O)[C@H](CC(C)C)NC(=O)[C@@H](Cc2ccccc2)NC(=O)[C@H](CCN)NC1=O)[C@@H](C)O` (X6-[Dab]T[Dab][Dab][Dab][dF]L[Dab][Dab]T; lactam 4-C), the CC50 at 24 h in data set [1] amounted to 27 µM. Moreover, the MBC was 4 mg/L (≈ 3.32 µM) in data set [2] and 16 mg/L (≈ 13.3 µM) in data set [8]. For the same compound, the MIC stood at 0.125 mg/L in [3]; 0.25 mg/L in [4]; 0.5 mg/L in [5]; 0.5 mg/L in data set [6]; 4 mg/L in data set [7]; 4 mg/L in data set [9].
On to `CC[C@H](C)CCCCC(=O)N[C@@H](CCN)C(=O)N[C@H](C(=O)N[C@@H](CN)C(=O)N[C@H]1CCNC(=O)[C@H]([C@@H](C)O)NC(=O)[C@H](CCN)NC(=O)[C@H](CCN)NC(=O)[C@H](CC(C)C)NC(=O)[C@@H](Cc2ccccc2)NC(=O)[C@H](CCN)NC1=O)[C@@H](C)O` (X6-[Dab]T[Dap][Dab][Dab][dF]L[Dab][Dab]T; lactam 4-C), for which the CC50 at 24 h in [1] was 72 µM. Further, the values for the MBC in [2] and in [8] were 4 mg/L (≈ 3.36 µM) and 2 mg/L (≈ 1.68 µM), respectively. Also, the minimum inhibitory concentration (MIC) in data set [3] turned out to be 0.125 mg/L; in data set [4], 0.125 mg/L; in data set [5] it was 0.5 mg/L; in [6], 0.125 mg/L; in data set [7], 4 mg/L; in data set [9], 1 mg/L.
As to `CC(C)C[C@@H]1NC(=O)[C@@H](Cc2ccccc2)NC(=O)[C@H](CCN)NC(=O)[C@@H](NC(=O)[C@H](CN)NC(=O)[C@@H](NC(=O)[C@H](CCN)NC(=O)c2ccc(Cl)c(-c3ccc(C#N)cc3)c2)[C@@H](C)O)CCNC(=O)[C@H]([C@@H](C)O)NC(=O)[C@H](CCN)NC(=O)[C@H](CCN)NC1=O` (X7-[Dab]T[Dap][Dab][Dab][dF]L[Dab][Dab]T; lactam 4-C), the CC50 at 24 h in data set [1] was determined as 20 µM. In addition, the MBC in data set [2] and in [8] was 4 mg/L (≈ 3.1 µM) each time. Further, the minimal inhibitory concentration (MIC) is 0.5 mg/L in data set [3]; 0.5 mg/L in data set [4]; 1 mg/L in data set [5]; 0.5 mg/L in [6]; 4 mg/L in data set [7]; 1 mg/L in data set [9].
